Screening results from PubChem.
SR-BI uptake up: enhances SR-BI lipid uptake from DiI-HDL | CHO ldlA[mSR-BI] cells, DiI-HDL uptake fluorescence, 3 h; 100 = double the neutral-control signal | activation, % at 12.5 µM | hit rate 0.096% among 320,000 | AID 504775;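 active = mean replicate activation of at least 60% and every replicate at or above 60%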;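 also: 0% = median plate neutral-control signal and 100% = twice that signal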
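Test system: SR-BI-overexpressing, LDLR-lacking CHO cells; Medium: Ham's F12 with 0.5% BSA, HEPES 25 mM, pH 7.4; Schedule: 3 h, 37 °C; Technique: bottom-read fluorescence, 550/595 nm.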
UBC13 inh: inhibitors of human UBC13 polyubiquitin chain formation | TR-FRET | inhibition, % at 20 µM | hit rate 0.47% among 330,000 | AID 485273; in the data active = inhibition above about 45%, passing the limit was not always enough
Neddyl block: cullin neddylation inhibition; P61081+Q13564; TR-FRET cullin neddylation, biochemical; inhibition, % at 25 µM; hit rate 0.58% among 360,000; in the data active = inhibition above about 36%
Target sequence (P61081 whole entry, looked up): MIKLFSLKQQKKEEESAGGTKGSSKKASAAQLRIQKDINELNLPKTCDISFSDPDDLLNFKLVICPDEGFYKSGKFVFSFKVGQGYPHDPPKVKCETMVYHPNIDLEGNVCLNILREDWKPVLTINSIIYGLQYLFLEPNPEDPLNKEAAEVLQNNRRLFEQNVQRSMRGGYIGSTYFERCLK
Target sequence (Q13564 whole entry, looked up): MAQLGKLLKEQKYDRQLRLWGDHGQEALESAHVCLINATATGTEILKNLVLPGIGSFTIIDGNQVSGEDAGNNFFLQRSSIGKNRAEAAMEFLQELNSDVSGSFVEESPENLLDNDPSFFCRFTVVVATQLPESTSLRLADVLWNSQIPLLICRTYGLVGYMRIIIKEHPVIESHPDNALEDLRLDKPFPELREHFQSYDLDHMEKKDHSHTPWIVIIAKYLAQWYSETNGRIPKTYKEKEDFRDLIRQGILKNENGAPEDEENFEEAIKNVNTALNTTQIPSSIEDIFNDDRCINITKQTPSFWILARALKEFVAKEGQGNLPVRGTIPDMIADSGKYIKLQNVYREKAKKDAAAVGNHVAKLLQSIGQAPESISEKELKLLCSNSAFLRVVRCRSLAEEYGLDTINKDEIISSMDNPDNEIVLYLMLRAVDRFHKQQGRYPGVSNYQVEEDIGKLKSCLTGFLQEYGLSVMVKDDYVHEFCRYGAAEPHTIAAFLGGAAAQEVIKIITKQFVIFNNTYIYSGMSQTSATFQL
SR-BI DiI inh: inhibitors of mouse SR-BI mediated HDL lipid uptake. AID 488896. inhibition, % at 12.5 µM. Q61009. ldlA[mSR-BI] CHO cells, DiI-HDL uptake fluorescence, 3 h. hit rate 0.96% among 320,000;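 active = mean replicate inhibition of at least 70% and a set share of replicates each scoring 70 or more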;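 also: 0% = median of neutral control wells and 100% = median of positive control wells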
Neddyl inh conf: cullin neddylation inhibition, confirmation | shares compounds with Neddyl block | hit rate 13% among 1,800 | TR-FRET cullin neddylation biochemical assay | calls only at 25 µM; in the data active = inhibition above about 40%;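 also: neddylation substrate is the cullin 1 ring ligase complex with SKP2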
Active calls of the source: *; i = inactive; ? = inconclusive; · = no result shown; + = active, no number. A selection: hits, their analogues and other compounds. The true share with any hit is near 1.9%.

SMILES	SR-BI uptake up	UBC13 inh	Neddyl block	SR-BI DiI inh	Neddyl inh conf
CC1=C(C(=O)OC(C)C)C(c2ccc(Cl)cc2)n2c(s/c(=C\c3ccc(OCC(=O)O)cc3)c2=O)=N1 (stereo not given)	-20.6	·	14.5	20.6	·
CCOC(=O)c1oc2cc(O)cc(C)c2c1C	-9.5	·	41.2*	9.5	+
CC(C)(C)c1ccc(NC(=O)C2CCCN(c3cnccn3)C2)cc1 (stereo not given)	13.3	4.7	41.1*	-13.3	i
NC(=O)c1nsc(C(=O)N(c2ccccc2)C(C(=O)NCC2CCCO2)c2ccc3ncccc3c2)c1N (stereo not given)	·	25.5	·	·	·
C#CCOCCOCCOCCNc1nc(N2CCN(C(=O)[C@H](Cc3ccc(O)cc3)n3cc([C@@H](N)C(C)CC)nn3)CC2)nc(N2CCN(C(=O)[C@H](CCCCN)n3cc([C@@H](N)CO)nn3)CC2)n1 (stereo not given in full)	4.3	32.5	-14.0	-4.3	·
COc1ccc(NS(=O)(=O)c2cccc(C(=O)N/N=C/c3cn(-c4ccccc4)nc3-c3ccccc3)c2)cc1	-96.5	-23.1	33.0	96.5*	·
CCC(=O)N1CCN(c2ccc(Cl)cc2NC(=O)c2cccc([N+](=O)[O-])c2)CC1	-70.8	18.9	-18.8	70.8*	·
CC(C(=O)NC1CCCC1)N1C(=O)c2cccc3cccc1c23 (stereo not given)	-4.6	7.7	38.0*	4.6	i
CC1=CC(c2ccc(Cl)cc2)n2ncnc2N1 (stereo not given)	20.0	-2.3	39.3*	-20.0	i
COc1cccc(/C=C/C(=O)OCC(=O)NCc2ccco2)c1	8.0	2.6	49.0*	-8.0	i
CN1CCN(C2=C(NS(=O)(=O)c3cccs3)C(=O)c3ccccc3C2=O)CC1	-14.5	-95.6	-37.9	14.5	·
O=c1[nH]cnc2sc3c(c12)CCN(Cc1ccccc1)C3	-16.3	-5.7	39.7*	16.3	i
CC1(C)C2CCC(CN=C(N)CSS(=O)(=O)O)C1C2 (stereo not given)	·	·	8.0	·	·
Cc1ccc(NC(=O)C(=O)c2cn(CC(=O)N3CCCCC3)c3ccccc23)cc1	-3.2	4.7	-221.6	3.2	·
CN(C)c1ccc2c(=O)c3ccccc3oc2n1	·	·	39.8*	·	i
CCCCNC(=O)c1nc(-c2cccnc2)oc1-c1ccc(OC(F)(F)F)cc1	·	·	-58.4	·	·
NCCNC(=O)c1c(NC(=O)c2ccccc2)sc2c1CCCC2	-13.3	11.3	45.6*	13.3	i
COc1ncnc2c1ncn2CCCNCc1ccc(C)o1	·	·	6.5	·	·
COc1ccc(-c2cc(C(=O)NCC(c3ccco3)N(C)C)c3ccccc3n2)cc1OC (stereo not given)	-64.0	4.6	41.4*	64.0	i
CN(C)c1nc(SCCOC(=O)c2ccccc2)nc(N(C)C)n1	3.0	9.7	-3.0	-3.0	·
COCCn1cc(C(=O)N2CCCC(C)C2)c2c3ccccc3n(C)c2c1=O (stereo not given)	-0.5	19.5	41.5*	0.5	i
COc1ccc(Nc2nc(N(C)c3ccccc3)nc(N)c2[N+](=O)[O-])cc1	137.5*	-2.4	-14.3	-137.5	·
O=C(Nc1ccc(N2CCN(C(=O)c3ccco3)CC2)cc1)c1ccc([N+](=O)[O-])cc1Cl	-58.7	-10.5	-30.5	58.7	·
CNc1cnn(-c2ccc(C)cc2)c(=O)c1Cl	32.2	1.3	-7.3	-32.2	·
COc1ccc(/C=N/NC(=O)c2ccc(O)cc2O)cc1CSc1ccccn1	18.9	21.2	43.3*	-18.9	i
SMILES	SR-BI uptake up	UBC13 inh	Neddyl block	SR-BI DiI inh	Neddyl inh conf
CC(C)Cc1nn2c(=O)cc(CSCC(=O)Nc3ccccc3F)nc2s1	14.0	-1.9	-0.2	-14.0	·
CCN1CCN(C(=O)c2cn(CCOC)c(=O)c3c2c2ccccc2n3C)CC1	-17.3	6.6	49.1*	17.3	i
CCCCCCC(=O)Nc1ccc(C(=O)N/N=C/c2cccnc2)cc1	-76.1	2.4	2.2	?	·
COc1ccc(NS(=O)(=O)c2cccc(C(=O)N/N=C/c3ccc(O)cc3)c2)cc1	-11.5	3.7	42.6*	11.5	i
COc1ccc(/C=C/c2nnc(NC(C)=O)s2)cc1	-11.1	-7.2	43.1*	11.1	i
Cc1ccc(S(=O)(=O)N2CC(CO)=CCC2c2ccccc2)cc1 (stereo not given)	·	·	-6.0	·	·
CC1(C(=O)O)CCCN(C(=O)c2ccc(OC(F)F)cc2)C1 (stereo not given)	·	·	-4.2	·	·
COc1ccc2oc(=O)c(-c3nnc(NCc4ccco4)s3)cc2c1	-53.3	-15.4	45.1*	53.3	i
CCOC(=O)c1cnc2cc(-c3ccc(Cl)cc3)nn2c1N	-86.4	1.6	-42.0	86.4*	·
Clc1cccc(N/N=C/c2ccc(N3CCOCC3)s2)c1	-20.1	-2.1	41.5*	20.1	i
O=C(Nc1ccsn1)c1ccc(Cl)cc1Cl	-6.3	-7.7	-6.5	6.3	·
CCN(CC)S(=O)(=O)c1cccc(C(=O)N/N=C/c2ccc(O)c(O)c2O)c1	-1.4	·	-15.8	1.4	·
CCn1cc(/C=C(\NC(=O)c2ccccc2)C(=O)NCCCN2CCOCC2)c2ccccc21	31.9	-5.3	9.3	-31.9	·
